According to ChEMBL document CHEMBL4680118, “Cerpegin-derived furo[3,4-c]pyridine-3,4(1H,5H)-diones enhance cellular response to interferons by de novo pyrimidine biosynthesis inhibition” (Eur J Med Chem, 2020):
Calls of active or inactive are those of the source. The calls are words filed in the database; no cut-off is given here.

Assays:
Assay type in all cases: cell-based
[1] = target: T1, Dihydroorotate dehydrogenase (quinone), mitochondrial (Homo sapiens, UniProt Q02127); assay: Inhibition of DHODH in human HEK293 cells transfected with ISRE-luciferase reporter gene assessed as increase in 60 IU/ml IFN-alpha stimulated DDX58 mRNA expression at 80 uM measured after 16 hrs by RT-qPCR analysis relative to control
Outline: (§1)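 ISRE-Luc HEK cells co-treated with increasing IFN-α concentrations and DMSO or compound (80 µM) for 16 h. Total RNA extracted from 2×10^5 cells with DNase step; qPCR 35 cycles. CT values normalized to RPL13A and unstimulated controls (2^-ΔΔCT), expressed as fold change versus DMSO alone. Three independent experiments; two-way ANOVA with Bonferroni.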

[2] = target: T1, Dihydroorotate dehydrogenase (quinone), mitochondrial; assay: Inhibition of DHODH in human HEK293 cells transfected with ISRE-luciferase reporter gene assessed as increase in 125 IU/ml IFN-alpha stimulated […] mRNA expression at 80 uM measured after 16 hrs by RT-qPCR analysis relative to control; outline: as §1
[3] = target: T1, Dihydroorotate dehydrogenase (quinone), mitochondrial; assay: Inhibition of DHODH in human HEK293 cells transfected with ISRE-luciferase reporter gene assessed as increase in 30 IU/ml IFN-alpha stimulated […] mRNA expression at 80 uM measured after 16 hrs by RT-qPCR analysis relative to control; outline: as §1
[4] = target: T1, Dihydroorotate dehydrogenase (quinone), mitochondrial; assay: Inhibition of DHODH in HEK293 cells assessed as reduction in number of viable cells at 6 to 193 uM measured upto 72 hrs by Celltiter-Glo assay; details: dose 6-193 µM, time hrs <=72
Outline: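 HEK-293 ISRE-Luc cells in DMEM with 10% FCS at 37°C, 5% CO2, treated with compound or DMSO; viable cells quantified by ATP content (CellTiter-Glo luminescence) after 24, 48 and 72 h. Expressed as percent of untreated cells at t = 0 h; means ± SD of two independent experiments.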

[5] = target: T1, Dihydroorotate dehydrogenase (quinone), mitochondrial; assay: Inhibition of DHODH in human HEK293 cells transfected with ISRE-luciferase reporter gene assessed as increase in 125 IU/ml IFN-alpha stimulated PML mRNA expression at 80 uM measured after 16 hrs by RT-qPCR analysis relative to control; outline: as §1
[6] = target: T1, Dihydroorotate dehydrogenase (quinone), mitochondrial; assay: Inhibition of DHODH in human HEK293 cells assessed as increase in 250 IU/ml IFN-alpha stimulated ISG15 mRNA expression at 80 uM measured after 16 hrs by RT-qPCR analysis relative to control; outline: as §1
[7] = target: T1, Dihydroorotate dehydrogenase (quinone), mitochondrial; assay: Inhibition of DHODH in human HEK293 cells transfected with ISRE-luciferase reporter gene assessed as increase in 250 IU/ml IFN-alpha stimulated IFIT1 mRNA expression at 80 uM measured after 16 hrs by RT-qPCR analysis relative to control; outline: as §1
[8] = target: T1, Dihydroorotate dehydrogenase (quinone), mitochondrial; assay: Inhibition of DHODH in human HEK293 cells transfected with ISRE-luciferase reporter gene assessed as increase in 250 IU/ml IFN-alpha stimulated PML mRNA expression at 80 uM measured after 16 hrs by RT-qPCR analysis relative to control; outline: as §1
[9] = target: T1, Dihydroorotate dehydrogenase (quinone), mitochondrial; assay: Inhibition of DHODH in human HEK293 cells transfected with ISRE-luciferase reporter gene assessed as increase in 60 IU/ml IFN-alpha stimulated PML mRNA expression at 80 uM measured after 16 hrs by RT-qPCR analysis relative to control
Outline: (§2)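 HEK-293 ISRE-Luc cells (DMEM, 10% FCS, 37°C, 5% CO2) were given increasing IFN-α doses together with DMSO or compound at 80 μM, then harvested at 16 h. RNA was extracted from 2×10^5 cells with DNase treatment. Transcripts were run by qPCR for 35 cycles and normalized to RPL13A and to unstimulated controls by 2^-ΔΔCT. Values are fold change versus DMSO; three independent experiments; two-way ANOVA with Bonferroni.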

[10] = target: T1, Dihydroorotate dehydrogenase (quinone), mitochondrial; assay: Inhibition of DHODH in human HEK293 cells transfected with ISRE-luciferase reporter gene assessed as increase in 250 IU/ml IFN-alpha stimulated IFIT3 mRNA expression at 80 uM measured after 16 hrs by RT-qPCR analysis relative to control; outline: as §1
[11] = target: T1, Dihydroorotate dehydrogenase (quinone), mitochondrial; assay: Inhibition of DHODH in human HEK293 cells transfected with ISRE-luciferase reporter gene assessed as increase in 60 IU/ml IFN-alpha stimulated PKR mRNA expression at 80 uM measured after 16 hrs by RT-qPCR analysis relative to control; outline: as §2
[12] = target: T1, Dihydroorotate dehydrogenase (quinone), mitochondrial; assay: Inhibition of DHODH in human HEK-293 cells transfected with ISRE-luciferase reporter gene assessed as increase in IFN-alpha mediated cellular response at 80 uM in presence of DHO measured after 24 hrs by luciferase reporter gene assay; details: HEK293
Outline: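 ISRE-Luc HEK-293 cells exposed to increasing IFN-α concentrations with DMSO or compound (80 µM), supplemented with uridine (125 µM) or with 3 mM orotate or DHO. Reporter luciferase read after 24 h, normalized to DMSO + IFN-α 250 IU/ml. Means ± SD of three independent experiments; two-way ANOVA.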

[13] = target: T1, Dihydroorotate dehydrogenase (quinone), mitochondrial; assay: Inhibition of DHODH in human HEK293 cells transfected with ISRE-luciferase reporter gene assessed as increase in 30 IU/ml IFN-alpha stimulated IFIT2 mRNA expression at 80 uM measured after 16 hrs by RT-qPCR analysis relative to control; outline: as §1
[14] = target: T1, Dihydroorotate dehydrogenase (quinone), mitochondrial; assay: Inhibition of DHODH in human HEK-293 cells transfected with ISRE-luciferase reporter gene assessed as increase in IFN-alpha mediated cellular response at 6 to 178 uM after 24 hrs by luciferase reporter gene assay; details: HEK293, dose 6-178 µM
[15] = target: T1, Dihydroorotate dehydrogenase (quinone), mitochondrial; assay: Inhibition of DHODH in human HEK293 cells transfected with ISRE-luciferase reporter gene assessed as increase in 250 IU/ml IFN-alpha stimulated […] mRNA expression at 80 uM measured after 16 hrs by RT-qPCR analysis relative to control; outline: as §1
[16] = target: T1, Dihydroorotate dehydrogenase (quinone), mitochondrial; assay: Inhibition of DHODH in human HEK293 cells transfected with ISRE-luciferase reporter gene assessed as increase in 125 IU/ml IFN-alpha stimulated IFIT1 mRNA expression at 80 uM measured after 16 hrs by RT-qPCR analysis relative to control; outline: as §1
[17] = target: T1, Dihydroorotate dehydrogenase (quinone), mitochondrial; assay: Inhibition of DHODH in human HEK293 cells transfected with ISRE-luciferase reporter gene assessed as increase in 60 IU/ml IFN-alpha stimulated […] mRNA expression at 80 uM measured after 16 hrs by RT-qPCR analysis relative to control; outline: as §1
[18] = target: T1, Dihydroorotate dehydrogenase (quinone), mitochondrial; assay: Inhibition of DHODH in human HEK293 cells transfected with ISRE-luciferase reporter gene assessed as increase in 60 IU/ml IFN-alpha stimulated IFIT1 mRNA expression at 80 uM measured after 16 hrs by RT-qPCR analysis relative to control; outline: as §1

T1 sequence (Q02127 whole entry): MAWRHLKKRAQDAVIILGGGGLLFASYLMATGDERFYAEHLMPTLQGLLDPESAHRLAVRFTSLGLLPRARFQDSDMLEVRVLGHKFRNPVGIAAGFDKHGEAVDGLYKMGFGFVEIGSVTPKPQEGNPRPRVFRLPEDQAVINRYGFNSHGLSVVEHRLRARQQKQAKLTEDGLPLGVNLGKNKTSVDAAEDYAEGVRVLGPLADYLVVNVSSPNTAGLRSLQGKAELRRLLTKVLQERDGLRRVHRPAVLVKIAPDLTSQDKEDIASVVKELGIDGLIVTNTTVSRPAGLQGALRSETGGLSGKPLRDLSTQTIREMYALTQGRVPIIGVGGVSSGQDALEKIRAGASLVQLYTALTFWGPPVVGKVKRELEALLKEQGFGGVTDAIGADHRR

O=C1OC2(CCCCC2)c2ccn(C3CC3)c(=O)c21
fold change (FC) [1]: 23 | fold change (FC) [2]: 117 | fold change (FC) [3]: 44 | inhibition [4]: Active | fold change (FC) [5]: 5 | fold change (FC) [6]: 226 | fold change (FC) [7]: 145 | fold change (FC) [8]: 5 | fold change (FC) [9]: 4 | fold change (FC) [10]: 129 | fold change (FC) [11]: 3 | Activity [12]: Active | fold change (FC) [13]: 26 | Activity [14]: Active | fold change (FC) [15]: 143 | fold change (FC) [16]: 115 | fold change (FC) [17]: 83 | fold change (FC) [18]: 85
